{"source": "paper PMC3945061", "about": "(Pain, 2013)", "key": {"[1]": {"tested_on": "DRG neurons from Mrg KO mice", "test": "Calcium imaging, DRG neurons from Mrg KO mice", "type": "cell-based, mouse", "details": "capsaicin 0.5 μM, positive control, after JHU58", "in_short": "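Mrg KO mice: 845 kb chromosome 7 deletion covering 12 Mrg genes incl. MrgC11, backcrossed to C57BL/6 at least five generations. DRGs from 3–4-week-old mice were enzyme-dissociated at 37°C, plated on poly-D-lysine/laminin coverslips, and used within 24 h. Fura-2 AM loading for 30 min in the dark at room temperature; 340/380 nm ratio imaging; bath drug application; experimenter blinded to genotype.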"}, "pain / nociception": {"tested_on": "pain / nociception", "details": "cited from earlier work"}, "rats (lower limbs)": {"tested_on": "rats (lower limbs)", "test": "Motor paralysis after intrathecal injection", "type": "in vivo, rat", "details": "intrathecal lidocaine 400 μg/20 μl"}, "[2]": {"tested_on": "SNL rats (mechanical hypersensitivity)", "test": "Paw withdrawal threshold", "type": "in vivo, rat", "details": "intrathecal FMRFamide 2 mM, 10 μl, n=7, 30 and 60 minutes", "in_short": "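Male Sprague-Dawley rats (200–350 g) had the left L5 spinal nerve ligated with 6-0 silk and cut distally. They were tested 4–5 weeks later via an intrathecal PE-10 catheter inserted through the atlanto-occipital membrane, with compound diluted in saline. Ipsilateral plantar PWT was measured by the up-down method (von Frey 0.38–13.1 g, 4–6 s) using the Dixon formula. Tests ran in the morning, blinded.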"}}, "data": [{"compound": "COc1cc(CNC(=O)CCCC/C=C/C(C)C)ccc1O", "note": "[capsaicin]", "values": [{"measurement": "DRG neurons from Mrg KO mice with an increase in [Ca2+]i", "setting": "[1]", "value": 32, "unit": "%"}, {"measurement": "Effect on pain, peripheral versus central application", "setting": "pain / nociception; capsaicin", "value": "induces burning pain in the periphery, but it inhibits pain when applied centrally"}]}, {"compound": "CCN(CC)CC(=O)Nc1c(C)cccc1C", "note": "[lidocaine]", "values": [{"measurement": "Motor paralysis of the lower limbs", "setting": "rats (lower limbs)", "value": "temporary motor paralysis of the lower limbs"}]}, {"compound": "FMRFamide", "values": [{"measurement": "Mechanical hypersensitivity, ipsilateral PWT", "setting": "[2]", "value": "inhibited mechanical hypersensitivity in the ipsilateral hindpaw of SNL rats"}]}, {"compound": "γ^2-MSH", "values": [{"measurement": "Effect on nociception (acute and inflammatory pain models)", "setting": "pain / nociception; systemic and intrathecal injections", "value": "produce pronociceptive effects in acute pain models and contribute to heat hyperalgesia in an inflammatory pain model"}]}]}
